Data published in ChEMBL document CHEMBL1275259, “In vitro antituberculosis activities of ACH-702, a novel isothiazoloquinolone, against quinolone-susceptible and quinolone-resistant isolates” (Antimicrob Agents Chemother, 2010).
Values after ≈ are worked out from the molar mass of the structure shown.

Key:
[1] = system: Mycobacterium tuberculosis; test: Antimicrobial activity against pansusceptible Mycobacterium tuberculosis isolate 6; type: functional
In short: (§1)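 Broth microdilution MIC in modified 7H10 broth (pH 6.6). Drugs dissolved in DMSO at 1 mg/ml, then serially diluted. Isolates grown 5 to 10 days at 37°C on a rotary shaker, diluted to 100 Klett units and frozen. Final inoculum about 6 × 10^4 CFU/ml (range 1.2 × 10^4 to 2.6 × 10^5). Duplicate wells, sealed, read after about 21 days at 37°C in ambient air.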

[2] = system: Mycobacterium tuberculosis; test: Antimicrobial activity against pansusceptible Mycobacterium tuberculosis isolate 5; type: functional; in short: as §1
[3] = system: Mycobacterium tuberculosis; test: Antimicrobial activity against pansusceptible Mycobacterium tuberculosis isolate 2; type: functional; in short: as §1
[4] = system: Mycobacterium tuberculosis; test: Antimicrobial activity against Mycobacterium tuberculosis isolate 13 isolated from Beijing; type: functional; in short: as §1
[5] = system: Mycobacterium tuberculosis; test: Antimicrobial activity against pansusceptible Mycobacterium tuberculosis isolate 14; type: functional; in short: as §1
[6] = system: Mycobacterium tuberculosis; test: Antimicrobial activity against pansusceptible Mycobacterium tuberculosis isolate 7; type: functional; in short: as §1
[7] = system: Mycobacterium tuberculosis; test: Antimicrobial activity against pansusceptible Mycobacterium tuberculosis isolate 1; type: functional; in short: as §1
DNA gyrase subunit A = DNA gyrase subunit A (Mycobacterium tuberculosis, UniProt P9WG47); test: Inhibition of DNA supercoiling activity of wild type Mycobacterium tuberculosis DNA gyrase A
Sequence of DNA gyrase subunit A (P9WG47 whole entry): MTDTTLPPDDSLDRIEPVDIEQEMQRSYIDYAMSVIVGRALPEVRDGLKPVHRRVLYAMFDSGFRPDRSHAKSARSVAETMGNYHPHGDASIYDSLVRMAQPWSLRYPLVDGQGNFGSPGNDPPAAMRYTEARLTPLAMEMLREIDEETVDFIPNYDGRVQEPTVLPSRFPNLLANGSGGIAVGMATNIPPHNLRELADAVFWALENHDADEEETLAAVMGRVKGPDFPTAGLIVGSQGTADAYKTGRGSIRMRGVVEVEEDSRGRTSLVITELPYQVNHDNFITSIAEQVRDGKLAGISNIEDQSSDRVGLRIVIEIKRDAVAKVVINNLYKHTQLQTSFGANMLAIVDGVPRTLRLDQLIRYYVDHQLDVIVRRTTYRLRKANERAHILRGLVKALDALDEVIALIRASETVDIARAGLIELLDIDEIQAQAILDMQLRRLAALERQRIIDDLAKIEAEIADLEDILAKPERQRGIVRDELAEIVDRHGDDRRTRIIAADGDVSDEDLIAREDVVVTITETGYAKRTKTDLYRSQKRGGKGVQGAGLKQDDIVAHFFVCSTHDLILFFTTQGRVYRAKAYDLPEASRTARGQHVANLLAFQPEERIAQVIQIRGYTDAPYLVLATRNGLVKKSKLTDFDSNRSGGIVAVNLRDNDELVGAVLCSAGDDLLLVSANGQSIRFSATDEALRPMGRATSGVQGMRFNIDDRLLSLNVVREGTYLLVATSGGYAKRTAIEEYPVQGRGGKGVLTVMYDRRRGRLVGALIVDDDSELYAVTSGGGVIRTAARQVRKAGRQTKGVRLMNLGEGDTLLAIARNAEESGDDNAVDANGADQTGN
In short: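 Gyrase reconstituted from wild-type GyrA plus wild-type GyrB at a 2:3 molar ratio. Supercoiling assay follows ATP-dependent conversion of relaxed pBR322 DNA to the supercoiled form. Supercoiled product quantified by ethidium bromide fluorescence after agarose gel electrophoresis.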

[8] = system: Mycobacterium tuberculosis; test: Antimicrobial activity against pansusceptible Mycobacterium tuberculosis isolate 4; type: functional; in short: as §1
[9] = system: Mycobacterium tuberculosis; test: Antimicrobial activity against pansusceptible Mycobacterium tuberculosis isolate 3; type: functional; in short: as §1

For `COc1c(N2CC[C@@H](C(C)(C)N)C2)c(F)cc2c(=O)c3c(=O)[nH]sc3n(C3CC3)c12`, the MIC [1] was 0.03 µg/mL (≈ 0.0694 µM), the MIC [2] was 0.06 µg/mL (≈ 0.139 µM) and the MIC [3] was 0.03 µg/mL (≈ 0.0694 µM). For the same compound, the MIC [4] was 0.06 µg/mL (≈ 0.139 µM), the MIC [5] was 0.06 µg/mL (≈ 0.139 µM) and the MIC [6] was 0.06 µg/mL (≈ 0.139 µM). The MIC [7] was 0.06 µg/mL (≈ 0.139 µM), the IC50 (DNA gyrase subunit A) was 2.9 µM and the MIC [8] was 0.06 µg/mL (≈ 0.139 µM). The MIC [9] was 0.06 µg/mL (≈ 0.139 µM).
`COc1c(N2CCNC(C)C2)c(F)cc2c(=O)c(C(=O)O)cn(C3CC3)c12` (centres undefined) [GATIFLOXACIN] was tested, and the IC50 (DNA gyrase subunit A) was 9.4 µM.
Work on `NNC(=O)c1ccncc1` [ISONIAZID] yielded an MIC [1] of 0.06 µg/mL (≈ 0.438 µM), an MIC [2] of 0.125 µg/mL (≈ 0.911 µM) and an MIC [3] of 0.06 µg/mL (≈ 0.438 µM). For the same compound, the MIC [4] was 0.125 µg/mL (≈ 0.911 µM), the MIC [5] was 0.06 µg/mL (≈ 0.438 µM) and the MIC [6] was 0.06 µg/mL (≈ 0.438 µM). For the same compound, the MIC [7] was 0.03 µg/mL (≈ 0.219 µM), the MIC [8] was 0.06 µg/mL (≈ 0.438 µM) and the MIC [9] was 0.06 µg/mL (≈ 0.438 µM).
Compound `C[C@H]1COc2c(N3CCN(C)CC3)c(F)cc3c(=O)c(C(=O)O)cn1c23` [LEVOFLOXACIN] has an IC50 (DNA gyrase subunit A) of 52 µM.
Compound `COc1c(N2C[C@@H]3CCCN[C@@H]3C2)c(F)cc2c(=O)c(C(=O)O)cn(C3CC3)c12` [MOXIFLOXACIN] has an MIC [1] of 0.03 µg/mL (≈ 0.0747 µM), an MIC [2] of 0.06 µg/mL (≈ 0.149 µM) and an MIC [3] of 0.03 µg/mL (≈ 0.0747 µM). For the same compound, the MIC [4] was 0.03 µg/mL (≈ 0.0747 µM), the MIC [5] was 0.03 µg/mL (≈ 0.0747 µM) and the MIC [6] was 0.06 µg/mL (≈ 0.149 µM). For the same compound, the MIC [7] was 0.03 µg/mL (≈ 0.0747 µM), the MIC [8] was 0.06 µg/mL (≈ 0.149 µM) and the MIC [9] was 0.03 µg/mL (≈ 0.0747 µM).
With `CO[C@H]1/C=C/O[C@@]2(C)Oc3c(C)c(O)c4c(O)c(c(/C=N/N5CCN(C)CC5)c(O)c4c3C2=O)NC(=O)/C(C)=C\C=C\[C@H](C)[C@H](O)[C@@H](C)[C@@H](O)[C@@H](C)[C@H](OC(C)=O)[C@@H]1C` [RIFAMPIN] the MIC [1] was 0.008 µg/mL (≈ 0.00972 µM), the MIC [2] was 0.015 µg/mL (≈ 0.0182 µM) and the MIC [3] was ≤ 0.001 µg/mL. For the same compound, the MIC [4] was 0.002 µg/mL (≈ 0.00243 µM), the MIC [5] was 0.002 µg/mL (≈ 0.00243 µM) and the MIC [6] was 0.004 µg/mL (≈ 0.00486 µM). The MIC [7] was 0.004 µg/mL (≈ 0.00486 µM), the MIC [8] was 0.008 µg/mL (≈ 0.00972 µM) and the MIC [9] was 0.004 µg/mL (≈ 0.00486 µM).
